Results taken from article PMC3646928 (Peptides, 2013).

Tests used:
protein-free HJ DNA = experiment: Non-competitive HJ band shift; format: binding
E. coli MG1655 cells = experiment: Bacterial TUNEL assay; format: cell-based; conditions: highest concentration tested, 1.5 hours
Method in brief: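 E. coli MG1655 grown as for MIC testing: overnight culture diluted 1:100 in Mueller Hinton broth, grown to OD600 0.08–0.1, then exposed to peptide for 1.5 h. Cells pelleted and resuspended in 1× PBS. TdT labels 3′-OH ends with fluorescein-dUTP; TOTO-3 counterstains DNA. Flow cytometry (488 nm FITC, 633 nm APC; 50,000 events). TUNEL-positive expressed as fraction of TOTO-3-positive cells, normalized to DMSO-treated cells.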

Substance	shift of protein-free HJ DNA in EMSA (specific shift) (protein-free HJ DNA)	TUNEL-positive cells (E. coli MG1655 cells) [%]
KWWRGGRWWK	caused a change in the mobility of protein-free HJ DNA similar to shifts seen with (WRWYCR)2	
WYCRGGRCYW	Neither WRWYGGYWRW nor WYCRGGRCYW caused specific shifts at low peptide concentrations	
WRWYCR		75.6 ± 2.2
WRWYGGYWRW	Neither WRWYGGYWRW nor WYCRGGRCYW caused specific shifts at low peptide concentrations	
